The values that follow come from ChEMBL document CHEMBL1148401, “Synthesis and structure-activity relationships of novel arylpiperazines as potent and selective agonists of the melanocortin subtype-4 receptor” (J Med Chem, 2004).

For data set [1], the target named is T1, Melanocortin receptor 4 (Homo sapiens, UniProt P32245). Kind of data set: Agonistic potency towards human melanocortin 4 receptor, determined by 50% maximum cAMP release. The data set is classed as functional. A digest of the protocol:
(§1)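 HEK293 cells stably expressing human MC3 or MC4 receptor, suspended in HBSS/0.1% BSA/10 mM HEPES at 1 × 10⁶ cells/mL. Compound serial dilutions 10 µM to 0.1 nM; NDP-α-MSH control agonist 100 nM to 1 pM. 20 min at 37 °C, quenched with sodium acetate/Triton X-100. cAMP by SPA competition with ¹²⁵I-cAMP, 12 h. EC50 at 50% maximal cAMP release, n = 2, ± SEM.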

Data set [2] deals with T1, Melanocortin receptor 4. In words: Binding affinity towards human melanocortin 4 receptor using [125I]NDP-alpha-MSH as a radioligand in HEK293 cells. In kind it is cell-based. A digest of the protocol: (§2)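 Membranes from HEK293 cells stably expressing human MC1, MC3, MC4 or MC5 receptor, 0.5-5.0 µg protein, with 100 pM ¹²⁵I-NDP-α-MSH and WGA SPA beads. Buffer 25 mM HEPES pH 7.5, 10 mM CaCl₂, 0.3% BSA. Compound 30 µM to 300 pM. 10 h at room temperature, scintillation counting. Four-parameter logistic IC50 converted to Ki by Cheng-Prusoff; n = 2 or 4, ± SEM.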

Data set [3] addresses Melanocyte-stimulating hormone receptor (Homo sapiens, UniProt Q01726). Kind of data set: Binding affinity towards human Melanocortin 1 receptor (MC1R) using [125I]NDP-alpha-MSH as a radioligand in membranes of HEK 293 cells. The data set is classed as cell membranes, HEK293. In short, it runs like this:
as §2

A short description of data set [4]: Oral bioavailability in fischer rats at 30 mg/kg dose, administered perorally. The note with it: rat, in vivo, read-out: Bioavailabiility. The data set is classed as ADME, organism-based. A digest of the protocol:
(§3)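 Fischer 344 rats, n = 3 per route: 5 mg/kg iv, or 30 mg/kg by gavage in 10% acacia. Retro-orbital blood into heparinized syringes at 0.5, 1, 2, 6 h after oral dosing and 0.083, 1, 2, 4, 6, 8, 24 h after iv dosing. Plasma stored at -70 °C and quantified by electrospray LC/MS/MS against standards by least-squares regression.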

Data set [5] concerns the target Melanocortin receptor 5 (Homo sapiens, UniProt P33032). Kind of data set: Binding affinity towards human Melanocortin 5 receptor (MC5R) using [125I]NDP-alpha-MSH as a radioligand in membranes of HEK 293 cells. In kind it is cell membranes, HEK293. A digest of the protocol:
as §2

The target of data set [6] is T2, Melanocortin receptor 3 (Homo sapiens, UniProt P41968). Kind of data set: Agonistic potency towards human Melanocortin 3 receptor (MC3R) was determined by 50% maximum cAMP release. In kind it is functional. In short, it runs like this: as §1
The nature of data set [7]: Volume distribution in fischer rats at 5 mg/kg dose, administered intravenously. In kind it is ADME, organism-based. Also noted: dose 5 mg/kg, route intravenous. Particulars: rat, in vivo, iv, read-out: Volume distribution. In short, it runs like this: as §3
A short description of data set [8]: Tmax in fischer rats at 30 mg/kg dose, administered orally. Particulars: rat, in vivo, po.
A short description of data set [9]: Half-life in fischer rats at 5 mg/kg dose, administered intravenously. The data set is classed as ADME, organism-based. Details: dose 5 mg/kg, route intravenous. Particulars: rat, in vivo, iv. A digest of the protocol: as §3
For data set [10], the target named is T2, Melanocortin receptor 3. Kind of data set: Binding affinity towards human Melanocortin 3 receptor (MC3R) using [125I]NDP-alpha-MSH as a radioligand in membranes of HEK 293 cells. The data set is classed as cell membranes, HEK293. In short, it runs like this:
as §2

Data set [11] is described as follows: Clearance in fischer rats at 5 mg/kg dose, administered intravenously. In kind it is ADME, organism-based. Also noted: dose 5 mg/kg, route intravenous. Particulars: rat, in vivo, iv. A digest of the protocol:
as §3

pEC50, pKi: −log10 of the molar value.

Melanocortin receptor 5, sequence (P33032 whole entry): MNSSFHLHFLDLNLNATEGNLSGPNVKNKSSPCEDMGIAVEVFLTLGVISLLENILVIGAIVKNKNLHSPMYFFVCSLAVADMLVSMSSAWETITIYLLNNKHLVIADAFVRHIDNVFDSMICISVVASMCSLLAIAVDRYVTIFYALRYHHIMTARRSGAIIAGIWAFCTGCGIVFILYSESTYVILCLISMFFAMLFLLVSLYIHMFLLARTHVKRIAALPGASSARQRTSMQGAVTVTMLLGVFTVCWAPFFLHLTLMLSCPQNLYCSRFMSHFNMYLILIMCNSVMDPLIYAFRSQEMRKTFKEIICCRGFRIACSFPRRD
Melanocyte-stimulating hormone receptor, sequence (Q01726 whole entry): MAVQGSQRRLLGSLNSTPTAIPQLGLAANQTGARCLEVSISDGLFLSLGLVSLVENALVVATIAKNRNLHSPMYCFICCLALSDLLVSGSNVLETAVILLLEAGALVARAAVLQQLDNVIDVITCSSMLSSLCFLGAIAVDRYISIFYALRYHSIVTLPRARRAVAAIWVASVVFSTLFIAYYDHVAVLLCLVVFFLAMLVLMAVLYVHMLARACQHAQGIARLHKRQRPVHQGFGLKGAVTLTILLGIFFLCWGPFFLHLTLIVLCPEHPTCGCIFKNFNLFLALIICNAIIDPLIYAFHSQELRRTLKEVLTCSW
T1 sequence (P32245 whole entry): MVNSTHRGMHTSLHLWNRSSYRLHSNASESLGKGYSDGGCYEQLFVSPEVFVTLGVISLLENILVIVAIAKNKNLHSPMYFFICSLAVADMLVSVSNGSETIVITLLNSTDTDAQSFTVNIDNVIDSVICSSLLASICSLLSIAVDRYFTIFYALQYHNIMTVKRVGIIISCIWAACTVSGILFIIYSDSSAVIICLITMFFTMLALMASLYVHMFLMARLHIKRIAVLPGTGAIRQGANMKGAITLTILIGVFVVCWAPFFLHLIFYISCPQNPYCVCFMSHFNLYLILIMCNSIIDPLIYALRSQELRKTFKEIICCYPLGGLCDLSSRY
T2 sequence (P41968 whole entry): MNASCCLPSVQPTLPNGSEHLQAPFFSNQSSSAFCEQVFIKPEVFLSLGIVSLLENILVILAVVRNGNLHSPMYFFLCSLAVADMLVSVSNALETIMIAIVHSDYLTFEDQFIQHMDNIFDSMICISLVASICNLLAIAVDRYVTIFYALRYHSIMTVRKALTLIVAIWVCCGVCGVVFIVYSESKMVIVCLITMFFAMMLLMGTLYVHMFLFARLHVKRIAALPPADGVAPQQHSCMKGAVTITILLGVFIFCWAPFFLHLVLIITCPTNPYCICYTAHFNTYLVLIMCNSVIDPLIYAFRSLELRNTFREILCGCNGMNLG

As for `O=C(N[C@H](Cc1ccc(Cl)cc1)C(=O)N1CCN(c2ccccc2OCc2ccccc2)CC1)[C@H]1Cc2ccccc2CN1`, the negative-log EC50 (pEC50) in [1] was 6.82. This molecule gave a pKi in [2] of 6.19.

As for `CN(C)CCOc1ccccc1N1CCN(C(=O)[C@@H](Cc2ccc(Cl)cc2)NC(=O)[C@H]2Cc3ccccc3CN2)CC1`, the pEC50 in data set [1] is 7.01. Moreover, the pKi in data set [2] is 6.64.

`Cc1nccn1Cc1ccccc1N1CCN(C(=O)[C@@H](Cc2ccc(Cl)cc2)NC(=O)[C@H]2Cc3ccccc3CN2)CC1` showed a negative-log EC50 (pEC50) in data set [1] of 7.68. The molecule further showed a negative logarithm of the Ki (pKi) in data set [2] of 6.85.

`CC(C)Oc1ccccc1N1CCN(C(=O)[C@@H](Cc2ccc(Cl)cc2)NC(=O)[C@H]2Cc3ccccc3CN2)CC1` had a pEC50 in data set [1] of 7.03. Also, in data set [2], the negative logarithm of the Ki (pKi) is 6.34.

`Nc1ccccc1N1CCN(C(=O)[C@@H](Cc2ccc(Cl)cc2)NC(=O)[C@H]2Cc3ccccc3CN2)CC1`: the pEC50 in data set [1] was 6.70. The same molecule gave a pKi in data set [2] of 5.77.

For `O=C(N[C@H](Cc1ccc(Cl)cc1)C(=O)N1CCN(c2ccccc2Oc2ccccc2)CC1)[C@H]1Cc2ccccc2CN1`, the pEC50 in data set [1] is 6.40. In [2], the pKi is 6.19.

On to `COc1ccccc1N1CCN(C(=O)[C@@H](Cc2ccc(Cl)cc2)NC(=O)[C@H]2Cc3ccccc3CN2)CC1`, for which the pEC50 in data set [1] is 7.15. Further, the pKi in data set [2] is 5.96.

As for `O=C(N[C@H](Cc1ccc(Cl)cc1)C(=O)N1CCN(c2ccccc2[N+](=O)[O-])CC1)[C@H]1Cc2ccccc2CN1`, the pEC50 in [1] was 6.68. This molecule also gave a pKi in data set [2] of 5.62.

Regarding `CS(=O)(=O)Nc1ccccc1N1CCN(C(=O)[C@@H](Cc2ccc(Cl)cc2)NC(=O)[C@H]2Cc3ccccc3CN2)CC1`, the pEC50 in data set [1] is 7.80; in data set [6], 5.70. Further, the pKi is 4.92 in data set [3], 5.92 in data set [5], 6.66 in data set [2] and 5.06 in data set [10]. The bioavailability in data set [4] worked out at 30%. Besides, in [7], the Vd was 4.5 L/kg. Moreover, in data set [8], the time of peak concentration (Tmax) came out at 3 h. This molecule gave a half-life in data set [9] of 1.7 h. The molecule also showed a clearance in data set [11] of 43 mL/min/kg.

Take `Cc1ccccc1N1CCN(C(=O)[C@@H](Cc2ccc(Cl)cc2)NC(=O)[C@H]2Cc3ccccc3CN2)CC1`: the pEC50 in data set [1] was 5.89. In addition, in data set [2], the pKi is 5.77.

As to `CCCN(CCC)Cc1ccccc1N1CCN(C(=O)[C@@H](Cc2ccc(Cl)cc2)NC(=O)[C@H]2Cc3ccccc3CN2)CC1`, the pEC50 in data set [1] is 8.10. This molecule gave a negative-log Ki (pKi) in data set [2] of 7.46.

For the molecule `CN(C)Cc1ccccc1N1CCN(C(=O)[C@@H](Cc2ccc(Cl)cc2)NC(=O)[C@H]2Cc3ccccc3CN2)CC1`, the negative logarithm of the EC50 (pEC50) in data set [1] is 8.15; in data set [6], 5.74. The pKi is less than 4.70 in data set [3], 5.85 in data set [5], 7.22 in data set [2] and 5.15 in data set [10].

On to `O=C(N[C@H](Cc1ccc(Cl)cc1)C(=O)N1CCN(c2ccccc2CN2CCCCC2)CC1)[C@H]1Cc2ccccc2CN1`, for which the negative logarithm of the EC50 (pEC50) in [1] was 7.43. In [2], this molecule gave a pKi of 7.57.

`O=C(N[C@H](Cc1ccc(Cl)cc1)C(=O)N1CCN(c2ccccc2CN2CCCC2)CC1)[C@H]1Cc2ccccc2CN1` had a pEC50 in data set [1] of 7.41. The same molecule showed a pKi in data set [2] of 7.62.

Regarding `C[C@@H](O)c1ccccc1N1CCN(C(=O)[C@@H](Cc2ccc(Cl)cc2)NC(=O)[C@H]2Cc3ccccc3CN2)CC1`, the negative-log EC50 (pEC50) in [1] was 7.36. The molecule also showed a pKi in [2] of 6.47.

With `C[C@H](O)c1ccccc1N1CCN(C(=O)[C@@H](Cc2ccc(Cl)cc2)NC(=O)[C@H]2Cc3ccccc3CN2)CC1`, the pEC50 in data set [1] was 7.47. The same molecule showed a pKi in data set [2] of 6.46.

In turn, `O=C(N[C@H](Cc1ccc(Cl)cc1)C(=O)N1CCN(c2ccccc2)CC1)[C@H]1Cc2ccccc2CN1` showed a negative-log EC50 (pEC50) in [1] of 6.44. This molecule also had a pKi in data set [2] of 5.18.

`O=C(N[C@H](Cc1ccc(Cl)cc1)C(=O)N1CCN(c2ccccc2O)CC1)[C@H]1Cc2ccccc2CN1`: in data set [1], the negative-log EC50 (pEC50) is 6.31. The molecule further gave a pKi in data set [2] of 5.72.

Molecule `CC(C)c1ccccc1N1CCN(C(=O)[C@@H](Cc2ccc(Cl)cc2)NC(=O)[C@H]2Cc3ccccc3CN2)CC1` had a pEC50 in data set [1] of 6.96. In data set [2], this molecule showed a pKi of 6.14.

`Cn1ccnc1COc1ccccc1N1CCN(C(=O)[C@@H](Cc2ccc(Cl)cc2)NC(=O)[C@H]2Cc3ccccc3CN2)CC1` had a negative logarithm of the EC50 (pEC50) in data set [1] of 6.85. For the same molecule, the negative-log Ki (pKi) in data set [2] is 6.28.

For `CCc1ccccc1N1CCN(C(=O)[C@@H](Cc2ccc(Cl)cc2)NC(=O)[C@H]2Cc3ccccc3CN2)CC1`, the pEC50 in data set [1] is 6.84. The molecule also had a pKi in data set [2] of 5.89.

As to `Cn1ccnc1Cc1ccccc1N1CCN(C(=O)[C@@H](Cc2ccc(Cl)cc2)NC(=O)[C@H]2Cc3ccccc3CN2)CC1`, the pEC50 in [1] is 7.36. Moreover, the pKi in data set [2] was 6.77.

`CS(=O)(=O)NCc1ccccc1N1CCN(C(=O)[C@@H](Cc2ccc(Cl)cc2)NC(=O)[C@H]2Cc3ccccc3CN2)CC1`: in data set [1], the negative logarithm of the EC50 (pEC50) was 7.32. This molecule showed a pKi in data set [2] of 6.68.

Molecule `O=C(N[C@H](Cc1ccc(Cl)cc1)C(=O)N1CCN(c2ccccc2CO)CC1)[C@H]1Cc2ccccc2CN1` gave a pEC50 in data set [1] of 6.82. The pKi in data set [2] was 6.20.

Take `O=C(N[C@H](Cc1ccc(Cl)cc1)C(=O)N1CCN(c2ccccc2Cn2ccnc2)CC1)[C@H]1Cc2ccccc2CN1`: the pEC50 is 7.85 in data set [1] and 5.80 in data set [6]. For the same molecule, the negative-log Ki (pKi) in data set [3] was 5.40; in data set [5], 6.15; in data set [2], 6.96; in [10], 5.44.

For the molecule `CN(C)c1ccccc1N1CCN(C(=O)[C@@H](Cc2ccc(Cl)cc2)NC(=O)[C@H]2Cc3ccccc3CN2)CC1`, in data set [1], the pEC50 is 7.36. In data set [2], this molecule had a pKi of 5.96.

As to `CCOc1ccccc1N1CCN(C(=O)[C@@H](Cc2ccc(Cl)cc2)NC(=O)[C@H]2Cc3ccccc3CN2)CC1`, the pEC50 in data set [1] was 7.40. The same molecule had a pKi in data set [2] of 6.24.

For the molecule `CCN(CC)Cc1ccccc1N1CCN(C(=O)[C@@H](Cc2ccc(Cl)cc2)NC(=O)[C@H]2Cc3ccccc3CN2)CC1`, the pEC50 in [1] was 7.85. This molecule gave a pKi in data set [2] of 7.47.

One may read the pEC50 as −log10 of the EC50, conventionally taken in molar units. Read a high pEC50 as a low EC50. What is called pKi is the Ki on a negative log10 scale, so that one unit is a factor of ten. A lower pKi goes with a high Ki. Usually Tmax stands for the time from dosing to the highest level. A word on the half-life: it is how long it takes for the measured level to halve. Low readings indicate rapid decline, high ones slow decline. Usually clearance stands for the volume of plasma or blood freed of the substance per unit of time.
